According to ChEMBL document CHEMBL6103663, “Enhanced Cytotoxicity of [10]-Gingerol-Coumarin-Triazole Hybrid as a Theranostic Agent for Triple Negative Breast Cancer” (ACS Med Chem Lett, 2025):

Tests used:
MDA-MB-231 [1] = assay: Cytotoxicity against human MDA-MB-231 cells measured after 48 hrs by MTT assay; assay type: functional, cell-based; conditions: MDA-MB-231, 48 h
[2] = Drug internalization in human MDA-MB-231 cells assessed as increase in fluorescence at 5 uM measured after 1 hr by CellMask Deep Red plasma membrane/MitoTracker Red FM/Hoechst staining based fluorescence microscopy; assay type: ADME, cell-based; conditions: mda-mb-231, 1 h
Method in brief: (§1)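 Cells (1.9 × 10^4/well) adhered for 24 h and were then given 5 μM compound, in duplicate at 37 °C, alongside untreated controls. They were stained with CellMask Deep Red, MitoTracker Red FM and Hoechst for 30 min at RT, then fixed in 4% PFA. Epifluorescence high-content imaging at 40× used a FITC filter with 488 nm excitation. The untreated autofluorescence mean set the threshold, and green area per cell was quantified in μm2.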

MDA-MB-231 [3] = assay: Cytotoxicity against human MDA-MB-231 cells measured after 48 hrs by resazurin dye based fluorescence assay; assay type: functional, cell-based; conditions: MDA-MB-231, 48 h
Method in brief: (§2)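 MDA-MB-231 cells in Leibovitz-L15 with 10% FBS, 10^4 cells/well, were allowed to adhere for 24 h at 37 °C. They were then exposed to a halving serial dilution from 250 to 0.98 μM (DMSO ≤0.5% final). Next came 10% resazurin for 4 h at 37 °C, with fluorescence read at λex 540 and λem […] nm. Assays used six technical replicates across three experiments. Results were expressed as % cell death, and IC50 was taken from regression (four-parameter logistic).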

[4] = Drug internalization in human MDA-MB-231 cells assessed as intracellular uptake at 5 uM measured after 30 mins by CellMask Deep Red plasma membrane/MitoTracker Red FM/Hoechst staining based fluorescence microscopy; assay type: ADME, cell-based; conditions: mda-mb-231, 0.5 h; method in brief: as §1
[5] = Drug internalization in human MDA-MB-231 cells assessed as appearance of small blebs colocalization with mitochondria at 5 uM measured after 1 hr by DAPI/FITC/TxRed/Cy5 staining based confocal microscopy; assay type: ADME; conditions: mda-mb-231, 1 h
Method in brief: (§3)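 Preparation was the same: 5 μM treatment at 37 °C in duplicate, then staining with CellMask Deep Red, MitoTracker Red FM and Hoechst, and 4% PFA fixation. Confocal Airyscan imaging at 40× used a 1 AU pinhole with gated channels: DAPI 410–508, FITC 493–571, TxRed 548–620 and Cy5 638–759 nm. Z-stacks gave orthogonal views, thresholded against untreated cells. Pearson's coefficient was calculated between the FITC and TxRed channels.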

[6] = Drug internalization in human MDA-MB-231 cell mitochondria assessed as appearance of green fluorescence throughout the cell at 5 uM measured after 2 hrs by DAPI/FITC/TxRed/Cy5 staining based confocal microscopy; assay type: ADME; conditions: mda-mb-231, 2 h; method in brief: as §3
[7] = Drug internalization in human MDA-MB-231 cells assessed as appearance of diffuse layer of green fluorescence with small clusters inside the cell at 5 uM measured after 30 mins by DAPI/FITC/TxRed/Cy5 staining based confocal microscopy; assay type: ADME; conditions: mda-mb-231, 0.5 h; method in brief: as §3
[8] = Drug internalization in human MDA-MB-231 cell mitochondria assessed as appearance of more clustered green fluorescence at 5 uM measured after 2 hrs by DAPI/FITC/TxRed/Cy5 staining based confocal microscopy; assay type: ADME; conditions: mda-mb-231, 2 h; method in brief: as §3
[9] = Drug internalization in human MDA-MB-231 cells assessed as increase in fluorescence at 5 uM measured after 30 mins by CellMask Deep Red plasma membrane/MitoTracker Red FM/Hoechst staining based fluorescence microscopy; assay type: ADME, cell-based; conditions: mda-mb-231, 0.5 h; method in brief: as §1
MDA-MB-231 [10] = assay: Cytotoxicity against human MDA-MB-231 cells measured after 24 hrs by resazurin dye based fluorescence assay; assay type: functional, cell-based; conditions: MDA-MB-231, 24 h; method in brief: as §2
[11] = Drug internalization in human MDA-MB-231 cells assessed as interaction with mitochondria at 5 uM measured after 30 mins by DAPI/FITC/TxRed/Cy5 staining based confocal microscopy; assay type: ADME; conditions: mda-mb-231, 0.5 h; method in brief: as §3
[12] = Drug internalization in human MDA-MB-231 cells assessed as uptake in cellular perimeter at 5 uM measured after 30 mins by CellMask Deep Red plasma membrane/MitoTracker Red FM/Hoechst staining based fluorescence microscopy; assay type: ADME, cell-based; conditions: mda-mb-231, 0.5 h; method in brief: as §1
[13] = Potency index, ratio of Met10G IC50 to test compound IC50 for cytotoxicity against human MDA-MB-231 cells after 48 hrs; assay type: functional
[14] = Potency index, ratio of Met10G IC50 to test compound IC50 for cytotoxicity against human MDA-MB-231 cells after 24 hrs; assay type: functional

Row | Compound | IC50 (MDA-MB-231 [1]) [µM] | Drug uptake [2] | IC50 (MDA-MB-231 [3]) [µM] | Drug uptake [4] | Drug uptake [5] | Drug uptake [6] | Drug uptake [7] | Drug uptake [8] | Drug uptake [9] | IC50 (MDA-MB-231 [10]) [µM] | Drug uptake [11] | Drug uptake [12] | Ratio IC50 [13] | Ratio IC50 [14]
1 | CCCCCCCCC[C@H](O)CC(=O)CCc1ccc(O)c(OC)c1 | 12.1 | – | – | – | – | – | – | – | – | – | – | – | – | –
2 | COc1cc(Cl)ccc1OCCCCc1cn(CCCNC(=O)c2cc3ccc(O)cc3oc2=O)nn1 | – | Not_active | 103 | Active | Active | Active | Active | Active | Active | 116 | Active | Active | – | –
3 | CCCCCCCCC[C@H](O)CC(=O)CCc1ccc(OCCCCc2cn(CCCNC(=O)c3cc4ccc(O)cc4oc3=O)nn2)c(OC)c1 | – | Active | 2.3 | Active | Active | Active | Active | Active | Active | 19.1 | Active | Active | <=10 | 2
4 | CCCCCCCCCC(O)CC(=O)CCc1ccc(OC)c(OC)c1 (stereo unspecified) | – | Not_active | 26.9 | Active | Active | Active | Active | Active | Active | 45.6 | Active | Active | – | –
